Laboratory results as given in ChEMBL document CHEMBL1140859, “Design and synthesis of some thiazolyl and thiadiazolyl derivatives of antipyrine as potential non-acidic anti-inflammatory, analgesic and antimicrobial agents” (Bioorg Med Chem, 2009).
Values after ≈ are worked out from the molar mass of the structure shown.

How the values were obtained:
[1] = system: Rattus norvegicus; experiment: Antiinflammatory activity against formalin-induced paw edema in anaesthetized Albino rat acute inflammatory model at 20 mg/kg, po dosed 1 hr before formalin challenge assessed after 1 hr; assay type: functional
How it was run: (§1)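 Rats in groups of five plus control; test compounds 20 mg/kg po, diclofenac Na 10 mg/kg po, given 1 h before 0.1 mL 2% formalin injected subplantar into left hind paw under light ether anaesthesia. Paw volume by water plethysmometer at 0 and 1, 2, 3, 4 h after formalin; % anti-inflammatory activity versus control; mean ± SE, N = 5.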

[2] = system: Rattus norvegicus; experiment: Antiinflammatory activity against formalin-induced paw edema in anaesthetized Albino rat acute inflammatory model at 20 mg/kg, po dosed 1 hr before formalin challenge assessed after 2 hrs; assay type: functional; how it was run: as §1
[3] = system: Rattus norvegicus; experiment: Antiinflammatory activity against formalin-induced paw edema in anaesthetized Albino rat acute inflammatory model at 20 mg/kg, po dosed 1 hr before formalin challenge assessed after 3 hrs; assay type: functional; how it was run: as §1
[4] = system: Rattus norvegicus; experiment: Antiinflammatory activity against formalin-induced paw edema in anaesthetized Albino rat acute inflammatory model at 20 mg/kg, po dosed 1 hr before formalin challenge assessed after 4 hrs; assay type: functional; how it was run: as §1
[5] = system: Rattus norvegicus; experiment: Antiinflammatory activity against formalin-induced paw edema in anaesthetized Albino rat sub-acute inflammatory model at 20 mg/kg, po measured on day 1; assay type: functional
How it was run: (§2)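 Sub-acute paw edema: test compounds 20 mg/kg po daily for 7 days, diclofenac Na 10 mg/kg po; 0.1 mL 2% formalin injected subplantar into left hind paw under light ether anaesthesia on days 1 and 3, 1 h after dosing. Paw volume measured on day 1 and day 8; % anti-inflammatory activity; N = 5 rats.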

[6] = system: Rattus norvegicus; experiment: Antiinflammatory activity against formalin-induced paw edema in anaesthetized Albino rat sub-acute inflammatory model at 20 mg/kg, po for 7 days measured on day 8; assay type: functional; how it was run: as §2
[7] = system: Rattus norvegicus; experiment: Antiinflammatory activity against turpentine oil-induced granuloma pouch in anaesthetized Albino rat sub-acute inflammatory model at 20 mg/kg, po 1 hr before turpentine oil challenge for 7 days assessed after 8 days; assay type: functional
How it was run: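 Dorsal subcutaneous pouch made in ether-anaesthetised rats with 2 mL air, then 0.5 mL turpentine oil. Test compounds 20 mg/kg po, diclofenac Na 10 mg/kg po, started 1 h before turpentine and continued 7 days. Exudate aspirated on day 8 under anaesthesia; volume measured; % inhibition = (Vcontrol − Vtreated)/Vcontrol × 100; N = 5.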

[8] = system: Rattus norvegicus; experiment: Toxicity in Albino rat assessed as induction of gastric ulceration at 300 mg/kg, po twice a day after 2 hrs; assay type: organism-based, Stomach; parameters: dose 300 mg/kg, route oral; settings: in vivo
How it was run: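 Male albino rats (180–200 g), five per group, fasted 12 h with water ad libitum. Oral dosing at 300 mg/kg; the results text gives two doses at a 2 h interval, while the methods give two equal doses at 0 and 12 h over three days. Controls received 1% gum acacia orally. Rats were killed with ether 6 h after the last dose, and stomachs were inspected grossly for ulceration and hyperemia.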

[9] = Acute toxicity in Albino rat after 24 hrs; assay type: organism-based; settings: in vivo, read-out: ALD50
How it was run: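 Male rats, 180–200 g, groups of five, fasted 24 h before dosing; compounds given orally in graded doses of 0.1–3.0 g/kg; mortality recorded at each dose level after 24 h to estimate approximate acute lethal dose (ALD50).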

[10] = system: Rattus norvegicus; experiment: Analgesic activity in Albino rat assessed as tail withdrawal response at 20 mg/kg, po after 1 hr; assay type: functional
How it was run: (§3)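 Male albino rats, 120–150 g, groups of five plus untreated control; test compounds 20 mg/kg po, diclofenac Na 10 mg/kg po. Tail immersed in 55 °C water; withdrawal reaction time read 1, 2 and 3 h after dosing; percentage increase in reaction time over basal computed; mean ± SE of five animals.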

[11] = system: Rattus norvegicus; experiment: Analgesic activity in Albino rat assessed as tail withdrawal response at 20 mg/kg, po after 2 hrs; assay type: functional; how it was run: as §3
[12] = system: Rattus norvegicus; experiment: Analgesic activity in Albino rat assessed as tail withdrawal response at 20 mg/kg, po after 3 hrs; assay type: functional; how it was run: as §3
[13] = system: Staphylococcus aureus; experiment: Antimicrobial activity against Staphylococcus aureus ATCC 6538 after 24 hrs by twofold serial dilution method; assay type: functional; settings: ATCC 6538, 24 h
How it was run: (§4)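 Broth microdilution in Müller–Hinton broth on compounds with agar-diffusion inhibition zones ≥14 mm (disks with 1 mg/mL in DMSO, 37 °C, 24 h, triplicate).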

[14] = system: Bacillus subtilis; experiment: Antimicrobial activity against Bacillus subtilis NRRL B-14819 after 24 hrs by twofold serial dilution method; assay type: functional; how it was run: as §4
[15] = system: Micrococcus luteus; experiment: Antimicrobial activity against Micrococcus luteus ATCC 21881 after 24 hrs by twofold serial dilution method; assay type: functional; settings: ATCC 21881, 24 h; how it was run: as §4
[16] = system: Escherichia coli; experiment: Antimicrobial activity against Escherichia coli ATCC 25922 after 24 hrs by twofold serial dilution method; assay type: functional; settings: ATCC 25922, 24 h; how it was run: as §4
[17] = system: Pseudomonas aeruginosa; experiment: Antimicrobial activity against Pseudomonas aeruginosa ATCC 27853 after 24 hrs by twofold serial dilution method; assay type: functional; settings: ATCC 27853, 24 h; how it was run: as §4
[18] = system: Klebsiella pneumoniae; experiment: Antimicrobial activity against Klebsiella pneumoniae clinical isolate after 24 hrs by twofold serial dilution method; assay type: functional; how it was run: as §4

Row | Compound | Activity [1] | Activity [2] | Activity [3] | Activity [4] | Activity [5] | Activity [6] | Activity [7] | Activity [8] | LD50 at 24 h [9] | Activity [10] | Activity [11] | Activity [12] | MIC [13] | MIC [14] | MIC [15] | MIC [16] | MIC [17] | MIC [18]
1 | CC(=O)Nc1nnc(SCC(=O)Nc2c(C)n(C)n(-c3ccccc3)c2=O)s1 | 43% | 37% | 46% | 43% | 29% | 39% | 60% | Non-toxic | > 3000 mg/kg | 30% | 60% | 55% | 100 µg/mL (≈ 239 µM) | – | – | – | – | –
2 | Cc1c(NC(=O)/C(C#N)=C2\SC=C(c3ccc(Cl)cc3)N2c2ccc(Cl)cc2)c(=O)n(-c2ccccc2)n1C | 35% | 40% | 41% | 29% | 29% | 39% | 60% | Non-toxic | > 3000 mg/kg | 34% | 64% | 58% | – | 100 µg/mL (≈ 174 µM) | – | – | – | –
3 | CC1(C)S[C@@H]2[C@H](NC(=O)[C@H](N)c3ccccc3)C(=O)N2[C@H]1C(=O)O.O.O.O [AMPICILLIN TRIHYDRATE] | – | – | – | – | – | – | – | – | – | – | – | – | 6.25 µg/mL | 12.5 µg/mL | 12.5 µg/mL | 6.25 µg/mL | 12.5 µg/mL | 12.5 µg/mL
4 | Cc1c(NC(=O)c2sc(=S)n(-c3ccccc3)c2NC(=S)Nc2ccccc2)c(=O)n(-c2ccccc2)n1C | 30% | 37% | 41% | 40% | 40% | 39% | 65% | Non-toxic | > 3000 mg/kg | 48% | 70% | 82% | 50 µg/mL (≈ 87.3 µM) | 12.5 µg/mL (≈ 21.8 µM) | 50 µg/mL (≈ 87.3 µM) | 50 µg/mL (≈ 87.3 µM) | 50 µg/mL (≈ 87.3 µM) | 50 µg/mL (≈ 87.3 µM)
5 | Cc1c(NC(=O)c2sc(=S)n(-c3ccccc3)c2N)c(=O)n(-c2ccccc2)n1C | 35% | 37% | 41% | 43% | 20% | 34% | 50% | Non-toxic | > 3000 mg/kg | 19% | 50% | 67% | – | 100 µg/mL (≈ 229 µM) | – | – | – | –
6 | Cc1c(NC(=O)C2=C(N)N(c3ccccc3)C(=C(C#N)C#N)S2)c(=O)n(-c2ccccc2)n1C | 26% | 40% | 38% | 40% | 40% | 32% | 62% | Non-toxic | > 3000 mg/kg | 27% | 46% | 72% | – | 100 µg/mL (≈ 213 µM) | – | – | – | –
7 | Cc1nc2c(sc(=S)n2-c2ccc(Cl)cc2)c(=O)n1-c1c(C)n(C)n(-c2ccccc2)c1=O | – | – | – | – | – | – | – | – | – | – | – | – | – | 100 µg/mL (≈ 202 µM) | 100 µg/mL (≈ 202 µM) | – | – | –
8 | CCOC(=O)Nc1nnc(SCC(=O)Nc2c(C)n(C)n(-c3ccccc3)c2=O)s1 | 35% | 17% | 23% | 19% | 29% | 27% | 33% | Non-toxic | > 3000 mg/kg | 17% | 15% | 28% | – | 100 µg/mL (≈ 223 µM) | – | – | – | –
9 | Cc1c(NC(=O)c2sc(=S)n(-c3ccc(Cl)cc3)c2N)c(=O)n(-c2ccccc2)n1C | – | – | – | – | – | – | – | – | – | – | – | – | – | 100 µg/mL (≈ 212 µM) | 100 µg/mL (≈ 212 µM) | – | – | –
10 | Cc1c(NC(=O)c2sc(=S)n(-c3ccc(Cl)cc3)c2NC(=O)Nc2ccccc2)c(=O)n(-c2ccccc2)n1C | 26% | 37% | 49% | 40% | 31% | 42% | 72% | Non-toxic | > 3000 mg/kg | 18% | 49% | 44% | – | 100 µg/mL (≈ 169 µM) | – | – | – | –
11 | Cc1c(NC(=O)c2sc(=S)n(-c3ccccc3)c2NC(=S)Nc2ccc(Cl)cc2)c(=O)n(-c2ccccc2)n1C | – | – | – | – | – | – | – | – | – | – | – | – | 25 µg/mL (≈ 41.2 µM) | 12.5 µg/mL (≈ 20.6 µM) | – | 25 µg/mL (≈ 41.2 µM) | 50 µg/mL (≈ 82.3 µM) | 50 µg/mL (≈ 82.3 µM)
12 | Cc1c(NC(=O)/C(C#N)=C2\SCC(=O)N2c2ccc(Cl)cc2)c(=O)n(-c2ccccc2)n1C | – | – | – | – | – | – | – | – | – | – | – | – | 50 µg/mL (≈ 104 µM) | 25 µg/mL (≈ 52.1 µM) | 12.5 µg/mL (≈ 26 µM) | 25 µg/mL (≈ 52.1 µM) | 50 µg/mL (≈ 104 µM) | 100 µg/mL (≈ 208 µM)
13 | Cc1c(NC(=O)/C(C#N)=C2\SC=C(c3ccc(Cl)cc3)N2c2ccccc2)c(=O)n(-c2ccccc2)n1C | 39% | 29% | 33% | 43% | 37% | 44% | 58% | Non-toxic | > 3000 mg/kg | 22% | 43% | 43% | 100 µg/mL (≈ 185 µM) | – | – | – | – | –
14 | Cc1c(NC(=O)/C(C#N)=C2\SC=C(c3ccc(Br)cc3)N2c2ccccc2)c(=O)n(-c2ccccc2)n1C | – | – | – | – | – | – | – | – | – | – | – | – | – | 100 µg/mL (≈ 171 µM) | – | – | – | –
15 | Cc1c(NC(=O)c2sc(=S)n(-c3ccc(Cl)cc3)c2NC(=S)Nc2ccc(Cl)cc2)c(=O)n(-c2ccccc2)n1C | – | – | – | – | – | – | – | – | – | – | – | – | – | 100 µg/mL (≈ 156 µM) | – | – | – | –
16 | Cc1c(NC(=O)c2sc(=S)n(-c3ccc(Cl)cc3)c2NC(=S)Nc2ccccc2)c(=O)n(-c2ccccc2)n1C | – | – | – | – | – | – | – | – | – | – | – | – | 100 µg/mL (≈ 165 µM) | – | – | – | – | –
17 | Cc1c(NC(=O)CSc2nnc(N)s2)c(=O)n(-c2ccccc2)n1C | 26% | 43% | 49% | 38% | 29% | 39% | 62% | Non-toxic | > 3000 mg/kg | 42% | 71% | 76% | – | – | – | – | – | –
18 | Cc1c(NC(=O)CSc2nnc(NC(=S)Nc3ccccc3)s2)c(=O)n(-c2ccccc2)n1C | 26% | 31% | 21% | 26% | 23% | 20% | 19% | Non-toxic | > 3000 mg/kg | 27% | 43% | 46% | 100 µg/mL (≈ 195 µM) | – | – | – | – | –
19 | Cc1c(NC(=O)CSc2nnc(NC(=S)Nc3ccc(Cl)cc3)s2)c(=O)n(-c2ccccc2)n1C | – | – | – | – | – | – | – | – | – | – | – | – | 100 µg/mL (≈ 183 µM) | – | – | – | – | –
20 | Cc1c(NC(=O)/C(C#N)=C2\SCC(=O)N2c2ccccc2)c(=O)n(-c2ccccc2)n1C | 13% | 31% | 23% | 19% | 29% | 17% | 53% | Non-toxic | > 3000 mg/kg | 22% | 20% | 34% | 50 µg/mL (≈ 112 µM) | 100 µg/mL (≈ 224 µM) | 100 µg/mL (≈ 224 µM) | 50 µg/mL (≈ 112 µM) | 50 µg/mL (≈ 112 µM) | 50 µg/mL (≈ 112 µM)
